Assay results reported in PMC8319958 (ACS chemical biology, 2020).
One block for each molecule: values may come before it. Numbered stars: 1 amine (or outer) side, 2 acyl side, 3 side chain; on linkers, the order of the positions; unused ones are H or OH. Peptide text beside a SMILES is read from it. * marks the point of attachment. AMC = Cc1cc(=O)oc2cc(N*)ccc12; Suc = O=C(CCC(=O)[*:2])[*:1]; Cbz = O=C(OCc1ccccc1)*

Tests used:
MM.1R = assay: Cell viability; type: cell-based; details: 48 h, read-out: IC50 (cell viability)
proteasome = molecular target: T1, proteasome (Homo sapiens, UniProt P28074); assay: Proteasome stimulation in cells detected with TAS probes; type: cell-based; details: cells dosed 1 h with stimulator, washed, TAS3 added, monitored over 60 min
T1 sequence (P28074 60-263): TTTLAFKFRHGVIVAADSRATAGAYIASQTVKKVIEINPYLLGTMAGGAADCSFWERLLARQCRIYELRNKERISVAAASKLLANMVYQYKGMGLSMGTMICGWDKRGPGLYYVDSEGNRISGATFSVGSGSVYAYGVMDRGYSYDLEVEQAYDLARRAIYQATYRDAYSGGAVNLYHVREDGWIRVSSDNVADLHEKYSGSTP
Method in brief: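 Cells (A549, 5000/well, adhered) were pretreated 1 h with test compound in culture medium and washed three times with PBS. They were then given 10 μM probe in modified KRBH buffer, and fluorescence was read on a plate reader for […]. After 25 min equilibration each well was zeroed, linear regression was fitted, and activity was expressed as % of the DMSO control.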

A549 cells = assay: Live-cell probe cleavage in A549 cells, with or without proteasome inhibitors; type: cell-based; details: 10 μM probe, monitored over 60 min
20S CP = 20S CP (Homo sapiens, UniProt P28074); assay: LC/MS assay of library peptide cleavage by 20S CP; type: biochemical; details: 12 μM peptide, 9 nM 20S CP, 50 mM Tris pH 7.4, 37 °C, 1 h, triplicate
Method in brief: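 Peptide stocks were 600 μM in DMSO, diluted to 12 μM final in 50 mM Tris pH 7.4. One triplicate got purified 20S CP (9 nM final) and the other buffer alone; both ran 1 h at 37 °C. An equal volume of acetonitrile denatured the enzyme. LC/MS EIC peak areas of intact peptide were scaled to the buffer-control mean (set to 1) to give fraction remaining. The four-mer product mass confirmed the cleavage site.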

Molecule: CC(C)C[C@@H](C=O)NC(=O)[C@H](CC(C)C)NC(=O)[C@H](CC(C)C)NC(=O)OCc1ccccc1 [MG-132] (Cbz-Leu-Leu-Leu-aldehyde)
IC50 (MM.1R): 264 nM

proteasome stimulation (% activity vs DMSO control) (proteasome): strong stimulators
Molecule: CC(C)c1ccc2c(c1)c(SC(C)(C)C)c(CC(C)(C)C(=O)O)n2Cc1ccc(Cl)cc1 [MK-886]

Molecule: Cc1cc(=O)oc2cc(NC(=O)[C@H](Cc3ccc(O)cc3)NC(=O)[C@@H](NC(=O)[C@H](CC(C)C)NC(=O)[C@H](CC(C)C)NC(=O)CCC(=O)O)C(C)C)ccc12 [Suc-LLVY-AMC] (Suc-LLVY-{AMC})
fluorescence signal (RFU) in cells compared to TAS1 (A549 cells): significantly lower

cleavage by 20S CP (in words) (20S CP): did not accept
Molecule: D-Phe
